Source: PubChem BioAssay (Johns Hopkins Ion Channel Center)
The list is not random: actives were taken first. Their share in the collection is about 2.3%.
TRPC6 activator = mouse TRPC6 channel activation; B-score at 10 µM; HEK293-TRPC6 membrane potential dye fluorescence; hits give high values; AID 2550; 310,000 tested, 0.13% active; Q61143;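 active = B-score of the integrated fluorescence ratio above library mean plus 3 SD, and starting fluorescence ratio within library mean plus 5 SD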;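 also: higher score means more depolarization so channel activation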
Target sequence (Q61143 whole entry, looked up): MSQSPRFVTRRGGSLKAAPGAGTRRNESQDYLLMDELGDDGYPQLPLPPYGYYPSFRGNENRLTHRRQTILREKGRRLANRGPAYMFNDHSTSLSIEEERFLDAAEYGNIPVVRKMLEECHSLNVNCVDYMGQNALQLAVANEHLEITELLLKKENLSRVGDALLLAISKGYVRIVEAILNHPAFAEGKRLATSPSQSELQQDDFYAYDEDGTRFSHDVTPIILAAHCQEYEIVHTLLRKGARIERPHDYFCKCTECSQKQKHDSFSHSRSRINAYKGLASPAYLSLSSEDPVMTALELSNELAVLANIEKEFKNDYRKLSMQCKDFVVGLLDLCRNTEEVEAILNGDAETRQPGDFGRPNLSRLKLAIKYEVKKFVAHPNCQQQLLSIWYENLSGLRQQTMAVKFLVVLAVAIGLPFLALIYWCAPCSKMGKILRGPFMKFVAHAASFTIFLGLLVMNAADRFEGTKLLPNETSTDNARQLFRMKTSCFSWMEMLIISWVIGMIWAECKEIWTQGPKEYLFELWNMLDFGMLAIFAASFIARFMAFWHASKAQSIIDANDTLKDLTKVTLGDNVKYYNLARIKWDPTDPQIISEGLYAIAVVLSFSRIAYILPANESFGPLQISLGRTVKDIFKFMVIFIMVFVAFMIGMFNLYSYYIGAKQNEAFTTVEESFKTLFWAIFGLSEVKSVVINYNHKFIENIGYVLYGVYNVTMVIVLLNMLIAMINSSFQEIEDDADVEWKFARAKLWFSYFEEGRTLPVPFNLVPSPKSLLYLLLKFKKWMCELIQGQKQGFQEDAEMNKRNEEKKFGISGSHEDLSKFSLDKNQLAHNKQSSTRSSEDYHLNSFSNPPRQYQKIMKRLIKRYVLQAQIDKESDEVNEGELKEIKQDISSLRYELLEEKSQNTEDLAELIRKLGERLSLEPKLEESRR
TRPC4 PAM = allosterically enhances the mouse TRPC4 cation channel; HEK293 TRPC4beta/mu-opioid, DAMGO EC20, Fluo-4 Ca2+ flux; hits give high values; AID 2227; Q9QUQ5; B-score at 10 µM; 310,000 tested, 0.42% active;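 active = B-score of calcium response area above 5 SD of library B-scores, with initial fluorescence ratio within 5 SD of library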
TRPC4 block = inhibitors of mouse TRPC4 channel | Q9QUQ5 | HEK293 TRPC4beta/mu-opioid, DAMGO-evoked Fluo4 calcium flux; hits give low values | B-score at 10 µM | 300,000 tested, 0.39% active | AID 2247;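 active = B-score over 3 SD under the library average, no early fluorescence shift, positive overall ratio signal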
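Assay system: HEK293 cells with stable TRPC4beta plus mu-opioid receptor expression. Dosing: single dose. Measured by: Fluo4 Ca2+ flux fluorescence. Also added: DAMGO in two steps, submaximal then maximal. Read-out: B score from integrated Fluo4 fluorescence ratio.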
TRPC6 inhibitor = mouse TRPC6 channel inhibition; 310,000 tested, 1.1% active; HEK293-TRPC6, membrane potential dye, ACh-evoked depolarization; hits give low values; AID 2553; Q61143; B-score at 10 µM;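 active = B-score under library mean minus 3 SD, initial fluorescence not abnormally high, positive integrated signal ratio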;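 also: B-score derived from integrated fluorescence ratio over the kinetic read; more negative B-score means stronger inhibition of depolarization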
TRPC4 agonist = opens the mouse TRPC4 cation channel; Q9QUQ5; HEK293 TRPC4beta/mu-opioid, Fluo4 calcium fluorescence; hits give high values; B-score at 10 µM; 310,000 tested, 0.49% active; AID 2237;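 active = B-score above 5 SD of library B-scores, and initial fluorescence ratio not above library mean plus 5 SD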;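 also: positive B-score marks a calcium rise read as TRPC4 activation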
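Material: TRPC4beta and mu-opioid receptor HEK293 stable cells | Incubation: 45 min room-temperature Fluo4 loading, 110 s read | Detection: Kinetic Fluo4 calcium fluorescence | Measure: Integrated baseline-normalised fluorescence ratio, converted to per-well B score | Benchmarks: Low control buffer alone, high control maximal DAMGO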
TRPC4 sel inh 2 = second check of whether TRPC6 inhibitors also affect mouse TRPC4; shares compounds with TRPC6 inhibitor; HEK293 TRPC4/MOR, membrane potential dye fluorescence; channel activated by saturating DAMGO dose; inhibition, % at 10 µM; 920 tested, 42% active; AID 2776;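 active = compounds whose fluorescence signal differed from control wells by over 3 SD, either direction, in both duplicate plates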
TRPC4 spec = tests whether TRPC6 inhibitors also affect mouse TRPC4; shares compounds with TRPC6 inhibitor; activity change, negative = inhibition, % at 10 µM; HEK293 TRPC4/mu-opioid, membrane potential fluorescence; 920 tested, 61% active;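 active = rise or fall in signal beyond 3 SD of buffer-only wells in both replicate plates, either sign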;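 also: integrated kinetic ratio of fluorescence range over baseline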
HEK293 MPD ctr 2-1 = second counter-screen for TRPC6 inhibitors: parental HEK293 cells. shares compounds with TRPC6 inhibitor. parental HEK293 membrane potential dye fluorescence; maximal acetylcholine challenge after compound addition. signal change vs control, % at 10 µM. 920 tested, 31% active;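 active = membrane potential signal moving either way by over 3 SD of the maximum-effect control, in both duplicate plates, meaning non-specific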
HEK293 MPD ctr-1 = checks TRPC6 inhibitor effects in parental HEK293 cells. shares compounds with TRPC6 inhibitor. parental HEK293 membrane potential dye fluorescence. membrane potential signal change, % at 10 µM. 920 tested, 60% active. AID 2780;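 active = membrane potential signal shifting up or down by more than 3 SD of buffer-only wells, on both duplicate plates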
HEK293 MPD ctr-2 = parental HEK293 nonspecific activity of TRPC6 modulators; membrane potential dye fluorescence; 2,400 tested, 51% active; shares compounds with TRPC6 inhibitor; membrane potential signal change, % at 10 µM;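 active = membrane potential signal moves up or down beyond 5 SD from buffer-only wells, on both duplicate plates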
HEK293 MPD ctr 2-2 = second counter-screen for TRPC6 modulators: effect in parental HEK293 cells. shares compounds with TRPC6 inhibitor. membrane potential dye fluorescence; after compound, maximal acetylcholine stimulation. inhibition, % at 10 µM. 2,400 tested, 14% active;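 active = membrane potential signal drops by more than 5 SD from the mean control signal, in both duplicate plates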
TRPC4 ctr mod = mouse TRPC4 off-target activity of TRPC6 modulators; shares compounds with TRPC6 inhibitor; 2,400 tested, 69% active; percent change from control (negative = decrease, positive = increase), % at 10 µM; AID 488927; HEK293 TRPC4/mu-opioid, membrane potential fluorescence;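 active = membrane potential signal moved up or down beyond 5 SD of buffer control wells, in both duplicate plates, actives on both sides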
TRPC4 ctr inh 2 = second check of whether TRPC6 modulators also affect mouse TRPC4; shares compounds with TRPC6 inhibitor; HEK293 TRPC4/mu-opioid, membrane potential dye fluorescence; stimulated with maximal-effect DAMGO; inhibition, % at 10 µM; 2,400 tested, 55% active; AID 488928;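 active = drop in membrane potential signal beyond 5 SD of the control wells in both duplicate plates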;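 also: TRPC4 counter screen for TRPC6 hits run under conditions tuned for TRPC6 not TRPC4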
TRPC6 block conf = mouse TRPC6 inhibitor confirmation | 3,300 tested, 43% active | HEK293-TRPC6, membrane potential dye, ACh-evoked depolarization | shares compounds with TRPC6 inhibitor | inhibition, % at 10 µM;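 active = fluorescence ratio falls more than 5 SD below the full-stimulation control mean, in both duplicate runs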;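 also: integrated fluorescence ratio of peak minus minimum over baseline after agonist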
TRPC6 act confirm = mouse TRPC6 activator confirmation. shares compounds with TRPC6 inhibitor. HEK293-TRPC6 membrane potential dye fluorescence, FDSS. activation, % at 10 µM. 2,800 tested, 11% active;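 active = ratio signal rise beyond 5 SD above unstimulated control wells' mean, seen in both duplicate runs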
Each line names hits and unclear results; the compound was inactive in the other large screens (follow-up assays come after a bar, where shown).

COc1cc(/C=C/C(=O)c2ccc3c(c2)OCCO3)cc(Br)c1OCC(=O)N(C)C	TRPC6 activator 13 | HEK293 MPD ctr-2 126% | HEK293 MPD ctr 2-2 inactive | TRPC4 ctr mod 27% | TRPC4 ctr inh 2 inactive | TRPC6 block conf inactive | TRPC6 act confirm 51%
CCCc1cc(NCCCN(C)C)n2c(nc3ccccc32)c1C#N	TRPC6 inhibitor -6.8 | TRPC4 sel inh 2 62% | TRPC4 spec -36% | HEK293 MPD ctr 2-1 42% | HEK293 MPD ctr-1 -454% | TRPC6 block conf 63% | TRPC6 act confirm inactive
Cc1c(N(C)S(=O)(=O)c2cccc(C(=O)NCC3CCCO3)c2)c(=O)n(-c2ccccc2)n1C (centres undefined)	none
S=C(NCc1ccc(Cl)cc1)N1CCN(c2ccccn2)CC1	none
Nc1c2c(nc3ccccc13)CSCC2	TRPC6 inhibitor -7.21 | TRPC4 sel inh 2 13.0% | TRPC4 spec -29.6% | HEK293 MPD ctr 2-1 inactive | HEK293 MPD ctr-1 -481.5% | TRPC6 block conf 55.4% | TRPC6 act confirm inactive
Cc1ccc(-n2c(-c3ccc(Cl)cc3)c[n+]3c2CCC3)cc1	TRPC6 inhibitor -5.2 | HEK293 MPD ctr-2 inactive | HEK293 MPD ctr 2-2 inactive | TRPC4 ctr mod inactive | TRPC4 ctr inh 2 46% | TRPC6 block conf inactive | TRPC6 act confirm inactive
c1cnc2ccc(C(c3nnnn3C3CCCC3)N3CCSCC3)cc2c1 (centres undefined)	TRPC6 activator 19, TRPC6 inhibitor -6.2 | HEK293 MPD ctr-2 120% | HEK293 MPD ctr 2-2 inactive | TRPC4 ctr mod 32% | TRPC4 ctr inh 2 inactive | TRPC6 block conf 98% | TRPC6 act confirm 148%
CCOCCCNC(=S)N1CCCN(c2nc3cc(C)c(C)cc3cc2C#N)CC1	none
CCN(CC)CCN(C(=O)c1ccc2c(c1)CCCC2)c1nc2ccc(F)cc2s1	none
O=C(Nc1cccc(CNCCc2c[nH]c3ccccc23)c1)c1ccccc1Cl	TRPC6 inhibitor -6.54 | HEK293 MPD ctr-2 inactive | HEK293 MPD ctr 2-2 inactive | TRPC4 ctr mod -15.0% | TRPC4 ctr inh 2 80.0% | TRPC6 block conf 55.0% | TRPC6 act confirm inactive
CCC(C)NS(=O)(=O)c1ccc(NC(=O)C2CCN(C(=O)c3ccco3)CC2)cc1 (centres undefined)	none
CCOc1cccc2sc(N(CCCN(C)C)C(=O)c3ccc(S(=O)(=O)N(C)c4ccccc4)cc3)nc12	TRPC6 inhibitor -6.6 | HEK293 MPD ctr-2 inactive | HEK293 MPD ctr 2-2 inactive | TRPC4 ctr mod inactive | TRPC4 ctr inh 2 71% | TRPC6 block conf inactive | TRPC6 act confirm inactive
COc1ccc(CC(=O)Nc2cc(Cl)ccc2C(=O)O)cc1	none
C/C(=N\NC(=O)c1ccccc1O)C1C(=O)c2ccccc2C1=O	TRPC6 inhibitor -5.5 | HEK293 MPD ctr-2 inactive | HEK293 MPD ctr 2-2 inactive | TRPC4 ctr mod -16% | TRPC4 ctr inh 2 inactive | TRPC6 block conf inactive | TRPC6 act confirm inactive
CC(C)n1cnc2c(N(C)c3ccccc3)nc(N(CCN(C)C)Cc3ccccc3)nc21	TRPC6 inhibitor -5.8, TRPC4 agonist 110 | HEK293 MPD ctr-2 87% | HEK293 MPD ctr 2-2 inactive | TRPC4 ctr mod 40% | TRPC4 ctr inh 2 96% | TRPC6 block conf 48% | TRPC6 act confirm inactive
CN1CCN(c2ccc(NC(=O)c3ccc(-c4ccc(Cl)cc4)o3)cc2)CC1	none
COc1ccc(C2=Nn3c([n+](C)c4ccccc43)SC2)cc1	TRPC6 inhibitor -7.1 | TRPC4 sel inh 2 66% | TRPC4 spec -20% | HEK293 MPD ctr 2-1 -36% | HEK293 MPD ctr-1 -338% | TRPC6 block conf 109% | TRPC6 act confirm inactive
Cc1ccccc1C(=O)Nc1ccc2c(C#N)c3nc4ccccc4nc3n2c1	TRPC6 inhibitor -5.8 | HEK293 MPD ctr-2 inactive | HEK293 MPD ctr 2-2 inactive | TRPC4 ctr mod -10% | TRPC4 ctr inh 2 inactive | TRPC6 block conf inactive | TRPC6 act confirm inactive
OC(CC#CCN1CCCC1)(c1ccccc1)c1ccccc1	TRPC6 inhibitor -5.3 | HEK293 MPD ctr-2 114.0% | HEK293 MPD ctr 2-2 63.0% | TRPC4 ctr mod 15.0% | TRPC4 ctr inh 2 inactive | TRPC6 block conf 65.0%
CN(C)CCCNC(=O)N1c2ccccc2C=Cc2ccccc21	TRPC6 inhibitor -5.3 | HEK293 MPD ctr-2 inactive | HEK293 MPD ctr 2-2 inactive | TRPC4 ctr mod inactive | TRPC4 ctr inh 2 inactive | TRPC6 block conf 66% | TRPC6 act confirm inactive
N#Cc1c(Cl)nsc1NCCN1CCOCC1	none
COc1ccccc1Nc1nc(N)nc(CSC(=S)N2CCC(C)CC2)n1	TRPC6 inhibitor -5.5 | HEK293 MPD ctr-2 inactive | HEK293 MPD ctr 2-2 inactive | TRPC4 ctr mod inactive | TRPC4 ctr inh 2 inactive | TRPC6 block conf 78%
CCCCc1cc(=O)oc2cc(C)cc(OCC(=O)NCc3ccncc3)c12	TRPC6 inhibitor -7.4 | HEK293 MPD ctr-2 inactive | HEK293 MPD ctr 2-2 inactive | TRPC4 ctr mod inactive | TRPC4 ctr inh 2 inactive | TRPC6 block conf inactive | TRPC6 act confirm inactive
COc1ccc(-n2nc(C(N)=O)nc2-c2ccccc2)cc1	TRPC6 inhibitor -5.8 | HEK293 MPD ctr-2 inactive | HEK293 MPD ctr 2-2 inactive | TRPC4 ctr mod inactive | TRPC4 ctr inh 2 inactive | TRPC6 block conf 48%
CN1C2CCC1CC(NS(=O)(=O)c1ccc(C#N)cc1)C2 (centres undefined)	none
CC(=O)N1CCc2cc(Br)cc(S(=O)(=O)N3CCC(C(=O)O)CC3)c21	none
